In ChEMBL document CHEMBL2177069, “Novel peptidomimetic compounds containing redox active chalcogens and quinones as potential anticancer agents” (Eur J Med Chem, 2012):

Assays:
Saccharomyces cerevisiae [1] = test: Growth inhibition of UFD2-deficient Saccharomyces cerevisiae YDL190C mutant at 20 ug/disc after 24 to 48 hrs by agar diffusion assay; assay type: functional; details: read-out: DIZ
How it was run: (§1)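 S. cerevisiae deletion mutants or wild type grown on YPD, seeded into liquid agar medium at an optical density of 0.1. 6 mm paper discs soaked with methanolic compound solution were placed on the plates and incubated at 30 °C. Growth was checked after 1 and 2 days, and the inhibition zone diameter was recorded in mm.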

Saccharomyces cerevisiae [2] = test: Growth inhibition of RCK1-deficient Saccharomyces cerevisiae YGL158W mutant at 20 ug/disc after 24 to 48 hrs by agar diffusion assay; assay type: functional; details: read-out: DIZ; how it was run: as §1
Saccharomyces cerevisiae [3] = test: Growth inhibition of POS5-deficient Saccharomyces cerevisiae YPL188W mutant at 20 ug/disc after 24 to 48 hrs by agar diffusion assay; assay type: functional; details: read-out: DIZ; how it was run: as §1
Saccharomyces cerevisiae [4] = test: Growth inhibition of WSC4-deficient Saccharomyces cerevisiae YHL028W mutant at 20 ug/disc 24 to 48 hrs by agar diffusion assay; assay type: functional; details: read-out: DIZ; how it was run: as §1
Saccharomyces cerevisiae [5] = test: Growth inhibition of wild type Saccharomyces cerevisiae BY4741 at 20 ug/disc after 24 to 48 hrs by agar diffusion assay; assay type: functional; details: read-out: DIZ; how it was run: as §1
[6] = Cytotoxicity against human PHF cells after 24 hrs by MTT assay; assay type: cell-based
How it was run: (§2)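 MTT assay. Cells were seeded at 50,000 cells/mL in medium with 10% fetal calf serum and grown for two days at 37 °C, 10% CO2. Serial dilutions of compound were then added for 24 h. MTT was added (final 0.5 mg/mL) for 2 h, and the formazan was pelleted, washed, dissolved in isopropanol with 0.4% HCl and read at 590 nm. IC50 is the concentration giving 50% of untreated-control absorbance, taken from dose-response curves; mean of two parallel experiments.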

HUVEC = test: Cytotoxicity against human HUVEC cells after 24 hrs by MTT assay; assay type: cell-based; how it was run: as §2
A-431 = test: Cytotoxicity against human A431 cells after 24 hrs by MTT assay; assay type: functional, cell-based; details: A-431, 24 h; how it was run: as §2
MDA-MB-468 = test: Cytotoxicity against human MDA-MB-468 cells; assay type: functional
T47D = test: Cytotoxicity against human T47D cells; assay type: functional
BT-549 = test: Cytotoxicity against human BT549 cells; assay type: functional
UO-31 = test: Cytotoxicity against human UO31 cells; assay type: functional
TK-10 = test: Cytotoxicity against human TK10 cells; assay type: functional
RXF 393 = test: Cytotoxicity against human RXF393 cells; assay type: functional
CAKI-1 = test: Cytotoxicity against human Caki1 cells; assay type: functional
ACHN = test: Cytotoxicity against human ACHN cells; assay type: functional
A498 = test: Cytotoxicity against human A498 cells; assay type: functional
[7] = Cytotoxicity against human 786-O cells; assay type: functional
OVCAR-8 = test: Cytotoxicity against human OVCAR8 cells; assay type: functional
UACC-62 = test: Cytotoxicity against human UACC62 cells; assay type: functional
SK-MEL-5 = test: Cytotoxicity against human SK-MEL-5 cells; assay type: functional
SK-MEL-2 = test: Cytotoxicity against human SK-MEL-2 cells; assay type: functional
MDA-MB-435 = test: Cytotoxicity against human MDA-MB-435 cells; assay type: functional
Malme-3M = test: Cytotoxicity against human MALME-3M cells; assay type: functional
M14 = test: Cytotoxicity against human M14 cells; assay type: functional
SNB-75 = test: Cytotoxicity against human SNB75 cells; assay type: functional
SF-539 = test: Cytotoxicity against human SF539 cells; assay type: functional
SNB-19 = test: Cytotoxicity against human SNB19 cells; assay type: functional
SF-295 = test: Cytotoxicity against human SF295 cells; assay type: functional
SW-620 = test: Cytotoxicity against human SW620 cells; assay type: functional
HT-29 = test: Cytotoxicity against human HT-29 cells; assay type: functional
KM12 = test: Cytotoxicity against human KM12 cells; assay type: functional
HCT-116 = test: Cytotoxicity against human HCT116 cells; assay type: functional
HCC 2998 = test: Cytotoxicity against human HCC2998 cells; assay type: functional
NCI-H522 = test: Cytotoxicity against human NCI-H522 cells; assay type: functional
NCI-H322M = test: Cytotoxicity against human NCI-H322M cells; assay type: functional
HOP-92 = test: Cytotoxicity against human HOP92 cells; assay type: functional
NCI-H226 = test: Cytotoxicity against human NCI-H226 cells; assay type: functional
RPMI-8226 = test: Cytotoxicity against human RPMI8226 cells; assay type: functional

CC1=C(SCCC(=O)OC(C[Se]C2=C(C)C(=O)c3ccccc3C2=O)C(=O)NCCCCCC(=O)OCc2ccccc2)C(=O)c2ccccc2C1=O (stereo unspecified)
zone of inhibition at 20 µg/disc (Saccharomyces cerevisiae [1]): 0 mm | zone of inhibition at 20 µg/disc (Saccharomyces cerevisiae [2]): 10 mm | zone of inhibition at 20 µg/disc (Saccharomyces cerevisiae [3]): 10 mm | zone of inhibition at 20 µg/disc (Saccharomyces cerevisiae [4]): 16 mm | zone of inhibition at 20 µg/disc (Saccharomyces cerevisiae [5]): 0 mm | IC50 [6]: 5 µM | IC50 (HUVEC): 7 µM | IC50 (A-431): 6 µM | GI50 (MDA-MB-468): 3.02 µM | LC50 (MDA-MB-468): 37.2 µM | TGI (MDA-MB-468; read-out: pTGI (converted)): 8.51 µM | GI50 (T47D): 17.8 µM | LC50 (T47D): > 100 µM | TGI (T47D; read-out: pTGI (converted)): 51.3 µM | GI50 (BT-549): 3.8 µM | LC50 (BT-549): 36.3 µM | TGI (BT-549; read-out: pTGI (converted)): 12.9 µM | GI50 (UO-31): 2.51 µM | LC50 (UO-31): 50.1 µM | TGI (UO-31; read-out: pTGI (converted)): 15.1 µM | GI50 (TK-10): 13.8 µM | LC50 (TK-10): 53.7 µM | TGI (TK-10; read-out: pTGI (converted)): 26.9 µM | GI50 (RXF 393): 14.8 µM | LC50 (RXF 393): 53.7 µM | TGI (RXF 393; read-out: pTGI (converted)): 28.2 µM | GI50 (CAKI-1): 6.92 µM | LC50 (CAKI-1): 51.3 µM | TGI (CAKI-1; read-out: pTGI (converted)): 21.4 µM | GI50 (ACHN): 12 µM | LC50 (ACHN): 63.1 µM | TGI (ACHN; read-out: pTGI (converted)): 27.5 µM | GI50 (A498): 12 µM | LC50 (50% lethal concentration) (A498): > 100 µM | TGI (A498; read-out: pTGI (converted)): > 100 µM | GI50 ([7]; 786-0): 4.68 µM | LC50 ([7]; 786-0): 38 µM | TGI ([7]; 786-0, read-out: pTGI (converted)): 14.1 µM | GI50 (OVCAR-8): 4.17 µM | LC50 (OVCAR-8): 50.1 µM | TGI (OVCAR-8; read-out: pTGI (converted)): 15.1 µM | GI50 (UACC-62): 8.13 µM | LC50 (UACC-62): 46.8 µM | TGI (UACC-62; read-out: pTGI (converted)): 20.9 µM | GI50 (SK-MEL-5): 3.8 µM | LC50 (SK-MEL-5): 39.8 µM | TGI (SK-MEL-5; read-out: pTGI (converted)): 14.8 µM | GI50 (SK-MEL-2): 5.5 µM | LC50 (SK-MEL-2): 52.5 µM | TGI (SK-MEL-2; read-out: pTGI (converted)): 19.1 µM | GI50 (MDA-MB-435): 2.14 µM | LC50 (MDA-MB-435): 49 µM | TGI (MDA-MB-435; read-out: pTGI (converted)): 12.9 µM | GI50 (Malme-3M): 2.09 µM | LC50 (Malme-3M): 56.2 µM | TGI (Malme-3M; read-out: pTGI (converted)): 6.92 µM | GI50 (M14): 2 µM | LC50 (M14): 8.91 µM | TGI (M14; read-out: pTGI (converted)): 4.27 µM | GI50 (SNB-75): 11.5 µM | LC50 (SNB-75): 49 µM | TGI (SNB-75; read-out: pTGI (converted)): 24 µM | GI50 (SF-539): 4.47 µM | LC50 (SF-539): 43.7 µM | TGI (SF-539; read-out: pTGI (converted)): 15.5 µM | GI50 (SNB-19): 3.8 µM | LC50 (SNB-19): 40.7 µM | TGI (SNB-19; read-out: pTGI (converted)): 14.1 µM | GI50 (SF-295): 2.51 µM | LC50 (SF-295): 97.7 µM | TGI (SF-295; read-out: pTGI (converted)): 8.71 µM | GI50 (SW-620): 2.45 µM | LC50 (SW-620): 36.3 µM | TGI (SW-620; read-out: pTGI (converted)): 9.33 µM | GI50 (HT-29): 3.55 µM | LC50 (HT-29): 83.2 µM | TGI (HT-29; read-out: pTGI (converted)): 20.9 µM | GI50 (KM12): 1.41 µM | LC50 (KM12): 13.8 µM | TGI (KM12; read-out: pTGI (converted)): 4.07 µM | GI50 (HCT-116): 2 µM | LC50 (HCT-116): 11.7 µM | TGI (HCT-116; read-out: pTGI (converted)): 4.57 µM | GI50 (HCC 2998): 6.46 µM | LC50 (HCC 2998): 46.8 µM | TGI (HCC 2998; read-out: pTGI (converted)): 18.6 µM | GI50 (NCI-H522): 3.98 µM | LC50 (NCI-H522): 44.7 µM | TGI (NCI-H522; read-out: pTGI (converted)): 15.1 µM | GI50 (NCI-H322M): 3.8 µM | LC50 (NCI-H322M): 66.1 µM | TGI (NCI-H322M; read-out: pTGI (converted)): 17.4 µM | GI50 (HOP-92): 2.69 µM | LC50 (50% lethal concentration) (HOP-92): 30.9 µM | TGI (HOP-92; read-out: pTGI (converted)): 7.94 µM | GI50 (NCI-H226): 19.5 µM | CC50 (NCI-H226; read-out: pLC50 (the source's name) (converted)): > 100 µM | TGI (NCI-H226; read-out: pTGI (converted)): 51.3 µM | GI50 (RPMI-8226): 2.63 µM | LC50 (RPMI-8226): > 100 µM | TGI (RPMI-8226; read-out: pTGI (converted)): 7.76 µM
